Measurements taken from ChEMBL document CHEMBL1146375, “Synthetic studies on novel benzimidazolopeptides with antimicrobial, cytotoxic and anthelmintic potential” (2007).
≈ marks a conversion by molar mass, not a printed value.

Key:
Eudrilus [1] = assay: Anthelmintic activity against Eudrilus sp. assessed as mean paralyzing time; type: functional
Method in brief: (§1)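 Earthworms exposed to test suspensions at 2 mg mL^-1 (0.2% w/v), made by triturating compound with Tween 80 (0.5%) and distilled water, then mechanically stirred 30 min. Mebendazole suspension prepared alike as reference. Paralysis and death times recorded; death confirmed by no movement in 50 °C water. Means from triplicate sets.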

[2] = Anthelmintic activity against Megascoplex konkanensis ICARBC 211 assessed as mean paralyzing time; type: functional; method in brief: as §1
Microsporum audouinii [3] = assay: Antifungal activity against Microsporum audouinii MUCC 545 after 48 hrs by disc diffusion method; type: functional
Method in brief: (§2)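 Agar well diffusion on plates inoculated with spore suspension in normal saline from cultures on Sabouraud's broth. Wells punched and loaded with test samples or griseofulvin at 10 mg mL^-1, with DMSO as negative control. Incubated 48 h at 37 °C.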

Staphylococcus aureus [4] = assay: Antibacterial activity against Staphylococcus aureus NCIM 2079 after 18 hrs by disc diffusion method; type: functional
Method in brief: (§3)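 Modified Kirby-Bauer disc diffusion. Plates inoculated with spore suspension (about 6 × 10⁴ spores mL^-1). Sterile 6 mm paper discs carried test samples at 10 mg mL^-1; ciprofloxacin disc as reference, DMF disc as negative control. Plates held 18 h at 37 °C. Inhibition zone diameters (mm) averaged over triplicate sets.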

Candida albicans [5] = assay: Antifungal activity against Candida albicans MUCC 29 after 48 hrs by disc diffusion method; type: functional; method in brief: as §2
Staphylococcus aureus [6] = assay: Antibacterial activity against Staphylococcus aureus NCIM 2079 after 18 hrs by tube dilution method; type: functional; settings: NCIM 2079, 18 h
Method in brief: (§4)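 Tube dilution MIC. Stock diluted in sterile broth to seven concentrations from 200 to 3.1 […]. Each tube inoculated with one loopful of test bacterium and incubated 18 h at 37 °C. MIC read from presence or absence of growth.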

Pseudomonas aeruginosa [7] = assay: Antibacterial activity against Pseudomonas aeruginosa NCIM 2034 after 18 hrs by tube dilution method; type: functional; settings: NCIM 2034, 18 h; method in brief: as §4
Aspergillus niger = assay: Antifungal activity against Aspergillus niger MUCC 177 after 48 hrs by disc diffusion method; type: functional; method in brief: as §2
Bacillus subtilis [8] = assay: Antibacterial activity against Bacillus subtilis NCIM 2063 after 18 hrs by tube dilution method; type: functional; settings: NCIM 2063, 18 h; method in brief: as §4
Bacillus subtilis [9] = assay: Antibacterial activity against Bacillus subtilis NCIM 2063 after 18 hrs by disc diffusion method; type: functional; method in brief: as §3
Pontoscolex corethrurus [10] = assay: Anthelmintic activity against Pontoscolex corethrurus ICARBC 408 assessed as mean death time; type: functional
Method in brief: (§5)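 Earthworms exposed to test suspensions at 2 mg mL−1, prepared by triturating compound with Tween 80 (0.5%) and distilled water, stirring 30 min, then diluting to 0.2% w/v. Mebendazole suspension was made the same way. Death was confirmed by moving worms into 50 °C warm water and looking for movement. Mean death time (min) taken from triplicate sets.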

Candida albicans [11] = assay: Antifungal activity against Candida albicans MUCC 29 after 48 hrs by tube dilution method; type: functional
Method in brief: (§6)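 Tube dilution MIC as for bacteria (seven concentrations, 200–3.1 […]), with DMSO in place of DMF. Tubes inoculated with fungal culture and incubated 48 h at 37 °C. MIC read from presence or absence of growth.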

Trichophyton benhamiae [12] = assay: Antifungal activity against Trichophyton mentagrophytes MUCC 665 after 48 hrs by disc diffusion method; type: functional, Arthroderma benhamiae; method in brief: as §2
Trichophyton benhamiae [13] = assay: Antifungal activity against Trichophyton mentagrophytes MUCC 665 after 48 hrs by tube dilution method; type: functional, Arthroderma benhamiae; method in brief: as §6
Escherichia coli [14] = assay: Antibacterial activity against Escherichia coli NCIM 2065 after 18 hrs by tube dilution method; type: functional; settings: NCIM 2065, 18 h
Escherichia coli [15] = assay: Antibacterial activity against Escherichia coli NCIM 2065 after 18 hrs by disc diffusion method; type: functional; method in brief: as §3
Pseudomonas aeruginosa [16] = assay: Antibacterial activity against Pseudomonas aeruginosa NCIM 2034 after 18 hrs by disc diffusion method; type: functional; method in brief: as §3
[17] = Anthelmintic activity against Megascoplex konkanensis ICARBC 211 assessed as mean death time; type: functional; method in brief: as §1
Pontoscolex corethrurus [18] = assay: Anthelmintic activity against Pontoscolex corethrurus ICARBC 408 assessed as mean paralyzing time; type: functional; method in brief: as §1
Microsporum audouinii [19] = assay: Antifungal activity against Microsporum audouinii MUCC 545 after 48 hrs by tube dilution method; type: functional; method in brief: as §6
Eudrilus [20] = assay: Anthelmintic activity against Eudrilus sp. assessed as mean death time; type: functional; method in brief: as §5

SMILES	Time (Eudrilus [1]) [min]	TIME [2] [h]	inhibition zone (IZ) (Microsporum audouinii [3]) [mm]	inhibition zone (IZ) (Staphylococcus aureus [4]) [mm]	inhibition zone (IZ) (Candida albicans [5]) [mm]	MIC (Staphylococcus aureus [6]) [mg/L]	MIC (Pseudomonas aeruginosa [7]) [mg/L]	inhibition zone (IZ) (Aspergillus niger) [mm]	MIC (Bacillus subtilis [8]) [mg/L]	inhibition zone (IZ) (Bacillus subtilis [9]) [mm]	Time (Pontoscolex corethrurus [10]) [min]	MIC (Candida albicans [11]) [mg/L]	inhibition zone (IZ) (Trichophyton benhamiae [12]) [mm]	MIC (Trichophyton benhamiae [13]) [mg/L]	MIC (Escherichia coli [14]) [mg/L]	inhibition zone (IZ) (Escherichia coli [15]) [mm]	inhibition zone (IZ) (Pseudomonas aeruginosa [16]) [mm]	TIME [17] [h]	Time (Pontoscolex corethrurus [18]) [min]	MIC (Microsporum audouinii [19]) [mg/L]	other results
COC(=O)[C@H](Cc1ccc(O)cc1)NC(=O)[C@H](Cc1cnc[nH]1)NC(=O)c1ccc(-c2nc3cc(C)c(C)cc3[nH]2)cc1	13.49	0.228	8	10	16	12.5 (≈ 21.5 µM)	12.5 (≈ 21.5 µM)	16	6 (≈ 10.3 µM)	14	29.18	12.5 (≈ 21.5 µM)	13	6 (≈ 10.3 µM)	25 (≈ 43.1 µM)	15	19	0.377	17.55	25 (≈ 43.1 µM)	Time (Eudrilus [20]): 23.98 min
Cc1cc2nc(-c3c(I)cc(C(=O)N[C@@H](C)C(=O)N[C@@H](Cc4ccc(O)cc4)C(=O)NCC(=O)O)cc3I)[nH]c2cc1C	26.25	0.454	9	13	16	12.5 (≈ 15.4 µM)	6 (≈ 7.41 µM)	15	6 (≈ 7.41 µM)	16	47.45	6 (≈ 7.41 µM)	15	12.5 (≈ 15.4 µM)	12.5 (≈ 15.4 µM)	18	23	0.676	35.42	12.5 (≈ 15.4 µM)	Time (Eudrilus [20]): 45.22 min
COC(=O)[C@H](C)NC(=O)[C@@H]1CCCN1C(=O)c1cc(-c2nc3ccc([N+](=O)[O-])cc3[nH]2)ccc1O	27.23	0.438	12	9	22	25 (≈ 51.9 µM)	6 (≈ 12.5 µM)	16	12.5 (≈ 26 µM)	13	43.76	6 (≈ 12.5 µM)	17	6 (≈ 12.5 µM)	12.5 (≈ 26 µM)	18	28	0.587	31.98	6 (≈ 12.5 µM)	Time (Eudrilus [20]): 35.82 min
COC(=O)[C@H](CCCNC(=N)N[N+](=O)[O-])NC(=O)c1cc(-c2nc3ccc([N+](=O)[O-])cc3[nH]2)ccc1O	17.98	0.27	13	10	15	25 (≈ 48.6 µM)	6 (≈ 11.7 µM)	18	6 (≈ 11.7 µM)	13	32.22	12.5 (≈ 24.3 µM)	15	6 (≈ 11.7 µM)	12.5 (≈ 24.3 µM)	15	19	0.426	20.65	6 (≈ 11.7 µM)	Time (Eudrilus [20]): 28.27 min
CC[C@H](C)[C@H](NC(=O)[C@H](CC(C)C)NC(=O)c1cc(-c2nc3cc(C)c(C)cc3[nH]2)ccc1O)C(=O)OC	25.69	0.425	12	10	19	12.5 (≈ 23.9 µM)	6 (≈ 11.5 µM)	19	6 (≈ 11.5 µM)	15	41.53	6 (≈ 11.5 µM)	13	6 (≈ 11.5 µM)	12.5 (≈ 23.9 µM)	16	20	0.569	29.83	6 (≈ 11.5 µM)	Time (Eudrilus [20]): 36.12 min
COC(=O)[C@@H]1CCCN1C(=O)[C@@H](NC(=O)[C@H](Cc1ccccc1)NC(=O)c1cc(I)c(-c2nc3cc(C)c(C)cc3[nH]2)c(I)c1)C(C)C	29.24	0.454	10	12	16	25 (≈ 28.6 µM)	12.5 (≈ 14.3 µM)	14	6 (≈ 6.85 µM)	16	50.22	6 (≈ 6.85 µM)	12	6 (≈ 6.85 µM)	25 (≈ 28.6 µM)	16	22	0.672	33.64	12.5 (≈ 14.3 µM)	Time (Eudrilus [20]): 45.34 min
COC(=O)[C@H](Cc1cnc[nH]1)NC(=O)c1cc(I)c(-c2nc3cc(C)c(C)cc3[nH]2)c(I)c1	34.34	0.488	11	12	18	12.5 (≈ 18.7 µM)	6 (≈ 8.97 µM)	14	6 (≈ 8.97 µM)	16	47.82	6 (≈ 8.97 µM)	12	12.5 (≈ 18.7 µM)	12.5 (≈ 18.7 µM)	18	24	0.758	34.14	25 (≈ 37.4 µM)	Time (Eudrilus [20]): 46.3 min
COC(=O)[C@H](Cc1c[nH]c2ccccc12)NC(=O)c1cc(-c2nc3ccc([N+](=O)[O-])cc3[nH]2)ccc1O	13.37	0.218	10	12	20	12.5 (≈ 25 µM)	12.5 (≈ 25 µM)	16	6 (≈ 12 µM)	12	29.41	6 (≈ 12 µM)	17	6 (≈ 12 µM)	12.5 (≈ 25 µM)	16	20	0.374	17.02	12.5 (≈ 25 µM)	Time (Eudrilus [20]): 23.93 min
COC(=O)[C@@H]1CCCN1C(=O)[C@@H]1CCCN1C(=O)[C@@H]1CCCN1C(=O)c1cc(-c2nc3ccc([N+](=O)[O-])cc3[nH]2)ccc1O	26.67	0.425	13	11	24	12.5 (≈ 20.7 µM)	6 (≈ 9.92 µM)	17	6 (≈ 9.92 µM)	14	40.38	6 (≈ 9.92 µM)	17	12.5 (≈ 20.7 µM)	25 (≈ 41.3 µM)	17	27	0.569	30.59	6 (≈ 9.92 µM)	Time (Eudrilus [20]): 37.44 min
COC(=O)CNC(=O)CNC(=O)c1cc(-c2nc3ccc([N+](=O)[O-])cc3[nH]2)ccc1O	25.74	0.461	13	9	18	12.5 (≈ 29.2 µM)	6 (≈ 14 µM)	17	25 (≈ 58.5 µM)	9	42.45	6 (≈ 14 µM)	15	6 (≈ 14 µM)	12.5 (≈ 29.2 µM)	16	22	0.608	31.38	6 (≈ 14 µM)	Time (Eudrilus [20]): 36.77 min
